Results gathered from unrelated publications.
Each line is one published result; the experiments were not run side by side.
Observed: cell growth or viability

Structure (SMILES) | cell line | method | concentration | time | measurement | result
Oc1cccc(-c2nc(N3CCOCC3)c3oc4ncccc4c3n2)c1 | MDA-MB-231 | CCK-8 | 1 µM | – | inhibition | 18.8%
CCCCC(=O)Nc1ccc(-c2ccc3ncn(CCC)c(=O)c3c2)cn1 | MRC5 | CCK-8 | – | 72 h | IC50 | 480 nM
CN(C)c1cccc(Nc2nc(-c3ccncc3)nc3c2CNCC3)c1 | A-375 | MTT | – | – | IC50 | 88800 nM
O=C(Nc1ccccc1)Nc1ccc(Oc2nc3ccccc3n3cnnc23)cc1 | MDA-MB-231 | MTT | 25 µM | 24 h | viability | 70.1%
COc1cc(C(=O)c2nc(-c3cccc4[nH]ccc34)cs2)cc(OC)c1OC | A-375 | MTS | – | 72 h | IC50 | 5.6 nM
Cc1nc(Nc2ncc(C(=O)Nc3c(C)cccc3Cl)s2)cc(N2CC[C@H](O)C2)n1 | OCI-Ly3 | ATP luminescence | 10 µM | 72 h | inhibition | 45%
NCC(=O)Nc1ccccc1/N=c1\cc(-c2ccc3c(c2)OCO3)oc2ccccc12 | MDA-MB-231 | CCK-8 | 1 µM | – | inhibition | 12.4%
COc1cccc2c1C(=O)c1c(O)c3c(c(O)c1C2=O)C[C@@](O)(C(=O)CO)C[C@@H]3O[C@H]1C[C@H](N)[C@H](O)[C@H](C)O1 | HS27 | CCK-8 | – | 72 h | IC50 | 109 nM
COc1cc(C(=O)c2nc(-c3cccc4c3CC(=O)N4)c[nH]2)cc(OC)c1OC | A-375 | MTS | – | 72 h | IC50 | 27.5 nM
O=C(Nc1ccccc1/N=c1\cc(-c2ccc3c(c2)OCO3)oc2ccccc12)N1CCNCC1 | MDA-MB-231 | CCK-8 | 1 µM | – | inhibition | 2.22%
COc1cccc(NC(=O)Nc2ccc(Oc3nc4ccccc4n4cnnc34)cc2)c1 | MDA-MB-231 | MTT | 25 µM | 24 h | viability | 46.2%
COc1ccc2/c(=N/c3ccccc3NC(=O)[C@@H](N)C(C)(C)C)cc(-c3ccc4c(c3)OCCO4)oc2c1 | MDA-MB-231 | CCK-8 | 1 µM | – | inhibition | 6.88%
COc1cc(C(=O)c2nc(-c3cccc4c3CCN4)c[nH]2)cc(OC)c1OC | A-375 | MTS | – | 72 h | IC50 | 22 nM
O=C(Nc1ccc(Oc2nc3ccccc3n3cnnc23)cc1)Nc1cccc(Cl)c1 | MDA-MB-231 | MTT | 3.125 µM | 24 h | viability | 100%
NCCC(=O)Nc1ccc(/N=c2\cc(-c3ccc4c(c3)OCO4)oc3ccccc23)cc1 | MDA-MB-231 | CCK-8 | 1 µM | – | inhibition | 5.95%
COc1cc(C(=O)c2nc(-c3ccncc3)c[nH]2)cc(OC)c1OC | A-375 | MTS | – | 72 h | IC50 | > 1000 nM
CNC(=O)c1cc(Oc2ccc(NC(=O)Nc3ccc(Cl)c(C(F)(F)F)c3)cc2)ccn1 | MDA-MB-231 | MTT | 100 µM | 24 h | viability | 6.9%
